Laboratory results as given in ChEMBL document CHEMBL2062417, “Biotinylated quercetin as an intrinsic photoaffinity proteomics probe for the identification of quercetin target proteins” (Bioorg Med Chem, 2011).
Calls of active or inactive are those of the source. The calls are words filed in the database; no cut-off is given here.

Assays:
[1] = molecular target: ATP synthase F(1) complex subunit beta, mitochondrial (Homo sapiens) (UniProt P06576); experiment: Binding affinity to ATP5B in human Jurkat cells at 150 uM followed by UV irradiation for 30 mins with Wood's glass filtered medium pressure mercury arc light after cell lysis measured after denaturing wash by SDS-PAGE based pull down assay
Sequence of ATP synthase F(1) complex subunit beta, mitochondrial (Homo sapiens) (P06576 whole entry, one chain of several): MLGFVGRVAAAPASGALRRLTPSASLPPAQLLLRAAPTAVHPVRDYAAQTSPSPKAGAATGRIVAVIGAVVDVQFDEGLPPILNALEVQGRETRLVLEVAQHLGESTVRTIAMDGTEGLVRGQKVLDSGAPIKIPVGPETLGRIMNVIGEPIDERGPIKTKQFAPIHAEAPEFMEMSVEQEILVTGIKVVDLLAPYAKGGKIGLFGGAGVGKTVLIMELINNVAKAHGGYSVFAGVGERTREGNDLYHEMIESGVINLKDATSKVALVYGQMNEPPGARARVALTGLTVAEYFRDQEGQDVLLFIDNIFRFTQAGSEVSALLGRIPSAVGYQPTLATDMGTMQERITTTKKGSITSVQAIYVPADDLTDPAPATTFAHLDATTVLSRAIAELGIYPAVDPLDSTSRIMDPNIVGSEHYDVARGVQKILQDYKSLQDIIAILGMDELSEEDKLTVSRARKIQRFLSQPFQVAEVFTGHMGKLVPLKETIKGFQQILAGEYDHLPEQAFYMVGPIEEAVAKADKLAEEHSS
Summary of the method: (§1)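 Jurkat cells were grown in RPMI with 10% FBS (about 15×10^6 cells) and treated 2 h with 150 μM BioQ in 3% aqueous DMSO. They were heat-shocked at 43 °C for 30 min, recovered 1 h at 37 °C, and UV-irradiated (320–400 nm, peak 365 nm, 30 min, 4 °C) before or after sonication lysis. Streptavidin-agarose capture ran 1 h. Beads were washed ≥3× with lysis buffer or 2% SDS Tris pH 7.4, boiled, run on 12% SDS-PAGE and silver-stained.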

[2] = molecular target: Eukaryotic translation initiation factor 3 subunit F (Homo sapiens) (UniProt O00303); experiment: Binding affinity to EIF3F in human Jurkat cells at 150 uM followed by UV irradiation for 30 mins with Wood's glass filtered medium pressure mercury arc light prior to cell lysis measured after denaturing wash by SDS-PAGE based pull down assay; summary of the method: as §1
Sequence of Eukaryotic translation initiation factor 3 subunit F (Homo sapiens) (O00303 whole entry): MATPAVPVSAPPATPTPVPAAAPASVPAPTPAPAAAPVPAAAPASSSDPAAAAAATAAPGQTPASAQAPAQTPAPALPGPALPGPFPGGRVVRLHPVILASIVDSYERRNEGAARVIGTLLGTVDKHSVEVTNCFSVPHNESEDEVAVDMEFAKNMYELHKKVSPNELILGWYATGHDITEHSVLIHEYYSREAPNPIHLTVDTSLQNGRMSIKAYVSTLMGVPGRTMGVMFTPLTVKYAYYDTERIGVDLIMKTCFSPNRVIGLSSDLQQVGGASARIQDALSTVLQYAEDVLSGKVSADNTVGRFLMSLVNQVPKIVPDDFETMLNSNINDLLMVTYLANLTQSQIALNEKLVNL

[3] = molecular target: Heat shock protein HSP 90-alpha (Homo sapiens) (UniProt P07900); experiment: Binding affinity to HSP90AA1 in human Jurkat cells at 150 uM followed by UV irradiation for 30 mins with Wood's glass filtered medium pressure mercury arc light after cell lysis measured after denaturing wash by SDS-PAGE based pull down assay; summary of the method: as §1
[4] = molecular target: T1, Splicing factor 3B subunit 3 (Homo sapiens) (UniProt Q15393); experiment: Binding affinity to SF3B3 in human Jurkat cells at 150 uM followed by UV irradiation for 30 mins with Wood's glass filtered medium pressure mercury arc light prior to cell lysis measured after denaturing wash by LC-MS/MS based pull down assay
T1 sequence (whole entry): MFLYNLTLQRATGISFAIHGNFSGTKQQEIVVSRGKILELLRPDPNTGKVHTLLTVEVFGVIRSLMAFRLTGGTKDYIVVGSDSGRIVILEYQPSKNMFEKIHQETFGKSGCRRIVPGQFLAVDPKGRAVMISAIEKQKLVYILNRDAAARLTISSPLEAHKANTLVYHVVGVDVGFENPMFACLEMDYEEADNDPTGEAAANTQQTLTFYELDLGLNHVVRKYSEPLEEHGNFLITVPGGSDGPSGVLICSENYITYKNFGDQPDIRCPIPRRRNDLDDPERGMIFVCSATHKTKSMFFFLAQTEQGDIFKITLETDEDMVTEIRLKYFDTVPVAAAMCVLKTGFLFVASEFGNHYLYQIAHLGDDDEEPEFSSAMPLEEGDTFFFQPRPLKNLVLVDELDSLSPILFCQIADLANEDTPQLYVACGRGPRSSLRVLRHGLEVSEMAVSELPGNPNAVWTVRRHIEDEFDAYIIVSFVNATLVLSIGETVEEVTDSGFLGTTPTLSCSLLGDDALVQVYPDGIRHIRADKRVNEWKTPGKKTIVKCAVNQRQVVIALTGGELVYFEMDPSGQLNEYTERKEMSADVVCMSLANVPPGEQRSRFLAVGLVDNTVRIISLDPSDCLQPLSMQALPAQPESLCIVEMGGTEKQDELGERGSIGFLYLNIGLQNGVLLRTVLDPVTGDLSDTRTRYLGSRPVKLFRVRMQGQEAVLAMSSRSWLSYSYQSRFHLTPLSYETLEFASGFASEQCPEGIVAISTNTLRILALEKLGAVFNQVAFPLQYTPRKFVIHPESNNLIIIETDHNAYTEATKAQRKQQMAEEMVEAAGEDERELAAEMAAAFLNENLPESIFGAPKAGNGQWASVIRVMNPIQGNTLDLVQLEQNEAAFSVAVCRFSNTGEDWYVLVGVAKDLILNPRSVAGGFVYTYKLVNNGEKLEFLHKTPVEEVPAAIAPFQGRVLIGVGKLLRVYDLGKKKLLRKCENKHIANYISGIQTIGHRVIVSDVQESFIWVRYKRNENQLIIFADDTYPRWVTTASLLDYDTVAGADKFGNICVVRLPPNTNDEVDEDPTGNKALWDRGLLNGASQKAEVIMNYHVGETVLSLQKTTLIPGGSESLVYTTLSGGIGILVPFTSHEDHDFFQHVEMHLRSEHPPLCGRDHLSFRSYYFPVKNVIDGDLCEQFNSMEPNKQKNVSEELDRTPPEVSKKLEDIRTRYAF
Summary of the method: (§2)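 Silver-stained bands from cells irradiated before lysis were excised, destained, reduced with 10 mM DTT, alkylated with 50 mM iodoacetamide and digested with trypsin overnight. Peptides were extracted in 1% TFA/50% acetonitrile. Nano-C18 LC used a 2–50% acetonitrile gradient with 0.1% formic acid over 50 min at 260 nL/min, followed by MS/MS identification.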

[5] = molecular target: Heat shock protein HSP 90-alpha (Homo sapiens) (UniProt P07900); experiment: Binding affinity to HSP90AA1 in human Jurkat cells at 150 uM followed by UV irradiation for 30 mins with Wood's glass filtered medium pressure mercury arc light prior to cell lysis measured after denaturing wash by SDS-PAGE based pull down assay; summary of the method: as §1
[6] = molecular target: Actin, cytoplasmic 1 (Homo sapiens) (UniProt P60709); experiment: Binding affinity to ACTB in human Jurkat cells at 150 uM followed by UV irradiation for 30 mins with Wood's glass filtered medium pressure mercury arc light after cell lysis measured after denaturing wash by SDS-PAGE based pull down assay; summary of the method: as §1
[7] = molecular target: Eukaryotic translation initiation factor 3 subunit F (Homo sapiens) (UniProt O00303); experiment: Binding affinity to EIF3F in human Jurkat cells at 150 uM followed by UV irradiation for 30 mins with Wood's glass filtered medium pressure mercury arc light prior to cell lysis measured after denaturing wash by LC-MS/MS based pull down assay; summary of the method: as §2
[8] = molecular target: Heat shock-related 70 kDa protein 2 (Homo sapiens) (UniProt P54652); experiment: Binding affinity to HSPA2 in human Jurkat cells at 150 uM followed by UV irradiation for 30 mins with Wood's glass filtered medium pressure mercury arc light after cell lysis measured after denaturing wash by SDS-PAGE based pull down assay; summary of the method: as §1
Sequence of Heat shock-related 70 kDa protein 2 (Homo sapiens) (P54652 whole entry): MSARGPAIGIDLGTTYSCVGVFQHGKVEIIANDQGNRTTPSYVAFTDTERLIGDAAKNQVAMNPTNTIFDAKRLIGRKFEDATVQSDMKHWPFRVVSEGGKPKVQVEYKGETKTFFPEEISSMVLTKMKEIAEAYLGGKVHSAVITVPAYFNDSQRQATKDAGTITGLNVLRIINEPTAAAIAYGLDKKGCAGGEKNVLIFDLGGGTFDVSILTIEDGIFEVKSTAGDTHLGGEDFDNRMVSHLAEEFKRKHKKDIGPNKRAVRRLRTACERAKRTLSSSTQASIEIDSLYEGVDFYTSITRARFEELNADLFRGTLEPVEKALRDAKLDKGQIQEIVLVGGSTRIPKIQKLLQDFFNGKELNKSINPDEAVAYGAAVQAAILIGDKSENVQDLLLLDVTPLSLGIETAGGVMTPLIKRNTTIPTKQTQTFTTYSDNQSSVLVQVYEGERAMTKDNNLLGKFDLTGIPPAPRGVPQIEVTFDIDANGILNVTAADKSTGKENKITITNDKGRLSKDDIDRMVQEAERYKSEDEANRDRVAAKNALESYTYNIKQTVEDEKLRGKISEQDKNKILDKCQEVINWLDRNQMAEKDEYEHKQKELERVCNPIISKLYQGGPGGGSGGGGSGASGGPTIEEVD

[9] = molecular target: ATP synthase F(1) complex subunit beta, mitochondrial (Homo sapiens) (UniProt P06576); experiment: Binding affinity to ATP5B in human Jurkat cells at 150 uM followed by UV irradiation for 30 mins with Wood's glass filtered medium pressure mercury arc light prior to cell lysis measured after denaturing wash by LC-MS/MS based pull down assay; summary of the method: as §2

- Activity [1]: Active
- Activity [2]: Active
- Activity [3]: Active
- Activity [4]: Active
- Activity [5]: Active
- Activity [6]: Active
- Activity [7]: Active
- Activity [8]: Active
- Activity [9]: Active
SMILES: O=C(CCCC[C@@H]1SC[C@@H]2NC(=O)N[C@@H]21)NCCOCCOCCNC(=O)COc1cc(O)c2c(=O)c(O)c(-c3ccc(O)c(O)c3)oc2c1
